Data set [1] relates to P388. The data set can be described thus: Antitumor activity against P-388 lymphocytic leukemia in CDF1 hybrid male mice measured as median survival time ( 0.6 mg/kg),ip. Type of data set: functional, Mus musculus. The method, boiled down: (§1)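 Male CDF1 mice (18-23 g) were inoculated ip with 10⁶ P-388 cells on day 0. Drug was given ip in 10% dimethyl sulfoxide-saline on days 1, 5 and 9. Test solutions were kept at 0-4 °C, protected from light, and checked periodically for stability and homogeneity by TLC and HPLC. Read-out was survival, median survival time, increase in life span and tumor-free cures per 7 animals.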

Data set [2] deals with P388. Briefly: Antitumor activity against P-388 lymphocytic leukemia in CDF1 hybrid male mice measured as median survival time ( 0.3 mg/kg),ip. It counts as functional, Mus musculus. The method, boiled down:
as §1

Data set [3] has as its system P388. Briefly: Antitumor activity against P-388 lymphocytic leukemia in CDF1 hybrid male mice measured as percent increase in lifespan(0.15 mg/kg),ip. Type of data set: functional, Mus musculus. The method, boiled down:
as §1

Data set [4] has as its system P388. Briefly: Antitumor activity against P-388 lymphocytic leukemia in CDF1 hybrid male mice measured as median survival time ( 0.15 mg/kg),ip. It counts as functional, Mus musculus. The method, boiled down: as §1
The subject of data set [5] is P388. The data set can be described thus: Antitumor activity against P-388 lymphocytic leukemia in CDF1 hybrid male mice measured as median survival time ( 1.2 mg/kg),ip. It counts as functional, Mus musculus. In a few lines:
as §1

For data set [6], the system named is P388. The data set can be described thus: Number of mice with P-388 lymphocytic leukemia cured( 0.6 mg/kg),ip; 1/7. It counts as functional, Mus musculus. In a few lines: as §1
Data set [7] relates to P388. Briefly: Number of mice with P-388 lymphocytic leukemia cured.( 1.8 mg/kg),ip; 0/7. It counts as functional, Mus musculus.
The subject of data set [8] is P388. The data set can be described thus: Minimum effective dose was determined compared to 7-(2,3-Epoxypropoxy)-actinomycin D against P-388 leukemia in mice(3 days). Type of data set: functional, Mus musculus. Also noted: unit: mg/kg. In a few lines: (§2)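 MED was the dose (mg/kg) giving a 40% increase in life span over control in mice bearing ip P-388 leukemia. Drug was given ip in 10% dimethyl sulfoxide-saline on a q4d 1, 5, 9 (three injections) or qd 1-4 (four injections) schedule.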

In data set [9] the test system is P388. Briefly: Antitumor activity against P-388 lymphocytic leukemia in CDF1 hybrid male mice measured as percent increase in lifespan( 1.2 mg/kg),ip. Type of data set: functional. Particulars: Mus musculus. In a few lines:
as §1

Data set [10] has as its system P388. Briefly: Maximum tolerated dose was determined compared to 7-(2,3-Epoxypropoxy)-actinomycin D against P-388 leukemia in mice(4 days). It counts as functional, Mus musculus. In a few lines: (§3)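 Tumor-free male CDF1 mice (18-23 g) received a broad dose range ip in 10% dimethyl sulfoxide-saline, either on days 1, 5, 9 (three injections) or on 4 successive days (qd 1-4). Deaths were recorded over 21 days. MTD was the dose lethal to 10% (LD10), taken from a plot of log dose vs percent mortality. Average of two experiments.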

Data set [11] has as its system P388. The data set can be described thus: Maximum tolerated dose was determined compared to 7-(2,3-Epoxypropoxy)-actinomycin D against P-388 leukemia in mice(3 days). It counts as functional, Mus musculus. The method, boiled down: as §3
Data set [12] deals with P388. The data set can be described thus: Antitumor activity against P-388 lymphocytic leukemia in CDF1 hybrid male mice measured as percent increase in lifespan(0.3 mg/kg),ip. It counts as functional, Mus musculus. The method, boiled down:
as §1

Data set [13] relates to P388. Briefly: Number of mice with P-388 lymphocytic leukemia cured( 0.15 mg/kg),ip.; 0/7. It counts as functional, Mus musculus. In a few lines:
as §1

For data set [14], the system named is P388. The data set can be described thus: Antitumor activity against P-388 lymphocytic leukemia in CDF1 hybrid male mice measured as median survival time ( 1.8 mg/kg),ip. Type of data set: functional, Mus musculus. The method, boiled down: as §1
The subject of data set [15] is P388. Briefly: Antitumor activity against P-388 lymphocytic leukemia in CDF1 hybrid male mice measured as percent increase in lifespan(0.6 mg/kg),ip. Type of data set: functional, Mus musculus. The method, boiled down: as §1
Data set [16] has as its system P388. The data set can be described thus: Minimum effective dose was determined compared to 7-(2,3-Epoxypropoxy)-actinomycin D against P-388 leukemia in mice(4 days). It counts as functional, Mus musculus. In a few lines:
as §2

Data set [17] concerns P388. Briefly: Number of mice with P-388 lymphocytic leukemia cured( 1.2 mg/kg),ip; 0/7. Type of data set: functional, Mus musculus. In a few lines: as §1
For data set [18], the system named is P388. The data set can be described thus: Antitumor activity against P-388 lymphocytic leukemia in CDF1 hybrid male mice measured as percent increase in lifespan( 1.8 mg/kg),ip. Type of data set: functional. Particulars: Mus musculus. In a few lines:
as §1

The subject of data set [19] is P388. The data set can be described thus: Number of mice with P-388 lymphocytic leukemia cured( 0.3 mg/kg),ip; 2/7. It counts as functional, Mus musculus. The method, boiled down:
as §1

For another data set, the species on record is Homo sapiens. Briefly: In vitro growth inhibitory activity against human lymphoblastic leukemia cells. Type of data set: functional. As to conditions: read-out: ID50 (the source's name). In a few lines: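 CCRF-CEM human lymphoblastic leukemia cells in log-phase growth; compounds dissolved in Me₂SO, final growth medium 1% Me₂SO.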
Data set [20] concerns P388. Briefly: Antitumor activity against P-388 lymphocytic leukemia in CDF1 hybrid male mice measured as percent increase in lifespan(0.062 mg/kg),ip. It counts as functional, Mus musculus. In a few lines:
as §1

The subject of data set [21] is P388. Briefly: Number of mice with P-388 lymphocytic leukemia cured( 0.250 mg/kg),ip; 0/7. It counts as functional, Mus musculus. As to conditions: dose 0.25 mg/kg.
The subject of data set [22] is P388. Briefly: Antitumor activity against P-388 lymphocytic leukemia in CDF1 hybrid male mice measured as median survival time (0.031 mg/kg),ip. It counts as functional, Mus musculus. The method, boiled down:
as §1

Data set [23] concerns P388. Briefly: Number of mice with P-388 lymphocytic leukemia cured.( 0.062 mg/kg),ip; 0/7. Type of data set: functional, Mus musculus.
Data set [24] has as its system P388. Briefly: Antitumor activity against P-388 lymphocytic leukemia in CDF1 hybrid male mice measured as median survival time (0.062 mg/kg),ip. It counts as functional, Mus musculus. In a few lines: as §1
Data set [25] concerns P388. Briefly: Antitumor activity against P-388 lymphocytic leukemia in CDF1 hybrid male mice measured as median survival time (0.125 mg/kg),ip. Type of data set: functional, Mus musculus. In a few lines:
as §1

Data set [26] is described as follows: Therapeutic Index measured as the MTD/MED ratio compared to that of compound 4. Particulars: read-out: Therapeutic index. In a few lines:
(§4)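 Therapeutic index is MTD/MED, with ip dosing in 10% dimethyl sulfoxide-saline on a qd 1-4 or q4d 1, 5, 9 schedule. MED is the dose giving a 40% increase in life span over control in P-388-bearing mice. MTD is the LD10 in tumor-free male CDF1 mice (18-23 g) over 21 days, read from a log dose vs. percent mortality plot and averaged over 2-3 experiments.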

Data set [27] relates to P388. Briefly: Antitumor activity against P-388 lymphocytic leukemia in CDF1 hybrid male mice measured as median survival time (0.25 mg/kg),ip. Type of data set: functional, Mus musculus. The method, boiled down: as §1
Data set [28] relates to P388. Briefly: Antitumor activity against P-388 lymphocytic leukemia in CDF1 hybrid male mice measured as percent increase in lifespan( 0.125 mg/kg),ip. Type of data set: functional. As to conditions: Mus musculus. The method, boiled down: as §1
Data set [29] relates to P388. Briefly: Antitumor activity against P-388 lymphocytic leukemia in CDF1 hybrid male mice measured as percent increase in lifespan( 0.250 mg/kg),ip. It counts as functional. As to conditions: Mus musculus. The method, boiled down:
as §1

Data set [30] concerns P388. Briefly: Antitumor activity against P-388 lymphocytic leukemia in CDF1 hybrid male mice measured as median survival time ( 0.375 mg/kg),ip. It counts as functional, Mus musculus. The method, boiled down: as §1
Data set [31] can be described thus: In vitro growth inhibitory activity for effect on melting temperature of DNA was determined. In a few lines:
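DNA thermal denaturation; ΔTm = Tm of DNA-drug complex minus Tm of DNA. Drug 1.4×10⁻⁴ M, DNA (P) 1.4×10⁻³ M in 0.01 M phosphate buffer pH 7.0 with 5×10⁻³ M EDTA and 5% dimethyl sulfoxide.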

Data set [32] is described as follows: Therapeutic Index measured as the MTD/MED ratio compared to that of compound 3. As to conditions: read-out: Therapeutic index. In a few lines:
as §4

The subject of data set [33] is P388. The data set can be described thus: Antitumor activity against P-388 lymphocytic leukemia in CDF1 hybrid male mice measured as percent increase in lifespan( 0.031 mg/kg),ip. It counts as functional. Particulars: Mus musculus. In a few lines: as §1
The test system of data set [34] is P388. The data set can be described thus: Number of mice with P-388 lymphocytic leukemia cured( 0.125 mg/kg),ip.; 1/7. It counts as functional, Mus musculus.
The subject of data set [35] is P388. The data set can be described thus: Number of mice with P-388 lymphocytic leukemia cured( 0.031 mg/kg),ip; 0/7. Type of data set: functional, Mus musculus.

Values after ≈ are worked out from the molar mass of the structure shown. *1 amine or outer side, *2 acyl side, *3 side chain or, on linkers, in order; H or OH if unused. Where a SMILES comes first, the peptide text is derived from it. Bridges are numbered along the chain shown (N, C = ends). Roman numbers before positions name the chains, in order. [ ]: non-standard residue; d: D form. Actinocin(9to1) = Cc1c2oc3c(C)ccc(C(=O)[*:1])c3nc-2c(C(=O)[*:2])c(N)c1=O; NMeV = CN[C@H](C(=O)O)C(C)C; Sar = CNCC(=O)O

With `Cc1c2oc3c(C)c(OCC(O)CO)cc(C(=O)N[C@@H]4C(=O)N[C@H](C(C)C)C(=O)N5CCC[C@H]5C(=O)N(C)CC(=O)N(C)[C@@H](C(C)C)C(=O)O[C@@H]4C)c3nc-2c(C(=O)N[C@@H]2C(=O)N[C@H](C(C)C)C(=O)N3CCC[C@H]3C(=O)N(C)CC(=O)N(C)[C@@H](C(C)C)C(=O)O[C@@H]2C)c(N)c1=O` (stereo partly specified), the MST in the data set with P388 [1] was 25 days; in the data set on P388 [2], 20 days; with P388 [4] it was 16 days; with P388 [5] it was 32 days; with P388 [14], 15 days. In addition, the results for the increase in lifespan (ILS) in the data set on P388 [3], in the data set with P388 [12] and in the data set on P388 [15] were 45%, 82% and 136%, respectively. Moreover, the Cure came out at 1 with P388 [6]; 0 in the data set with P388 [7]; 0 in the data set with P388 [13]; 0 with P388 [17]; 2 in the data set on P388 [19]. Further, the results for the MED with P388 [8] and with P388 [16] were 0.15 and 0.125, respectively. In the data set with P388 [9], this compound came in with an ILS at 1.2 mg/kg of 191%. The MTD in the data set on P388 [10] worked out at 1.4; in the data set on P388 [11], 1.8. In the data set with P388 [18], the increase in lifespan (ILS) at 1.8 mg/kg amounted to 36%. Also, in the data set listed under Homo sapiens, the IC50 worked out at 0.085 µg/mL (≈ 0.0632 µM).

In the data set with P388 [20], `Cc1c2oc3c(C)ccc(C(=O)N[C@@H]4C(=O)N[C@H](C(C)C)C(=O)N5CCC[C@H]5C(=O)N(C)CC(=O)N(C)[C@@H](C(C)C)C(=O)O[C@@H]4C)c3nc-2c(C(=O)N[C@@H]2C(=O)N[C@H](C(C)C)C(=O)N3CCC[C@H]3C(=O)N(C)CC(=O)N(C)[C@@H](C(C)C)C(=O)O[C@@H]2C)c(N)c1=O` [DACTINOMYCIN] (I: T[dV]P[Sar][NMeV] / II: T[dV]P[Sar][NMeV]; ester I:1-I:C, II:1-II:C; linker I:N-II:N via Actinocin(9to1)) showed an increase in lifespan (ILS) of 45%. Also, the Cure with P388 [21] turned out to be 0; in the data set on P388 [23], 0; in the data set with P388 [34] it was 1; with P388 [35] it was 0. Also, the MST in the data set with P388 [22] stood at 13 days; in the data set on P388 [24] it was 16 days; in the data set with P388 [25], 26 days; in the data set on P388 [27] it was 17 days; in the data set on P388 [30], 9 days. Also, the figures for the selectivity ratio in data set [26] and in data set [32] were 3 and 4, respectively. This compound returned an increase in lifespan (ILS) at 0.125 mg/kg in the data set with P388 [28] of 136%. The same compound came in with an ILS at 0.25 mg/kg in the data set with P388 [29] of 55%. Further, the MED with P388 [8] was 0.0625; in the data set with P388 [16], 0.05. The MTD came out at 0.15 in the data set on P388 [10] and 0.25 in the data set with P388 [11]. For the same compound, the DNA melting temperature shift (ΔTm) in data set [31] is 7.1 °C. In the data set on P388 [33], this compound came in with an ILS at 0.031 mg/kg of 18%. The IC50 in the data set filed under Homo sapiens was found to be 0.06 µg/mL (≈ 0.0478 µM).

Values taken from ChEMBL document CHEMBL1121953, “Carbon-7 substituted actinomycin D analogues as improved antitumor agents: synthesis and DNA-binding and biological properties” (J Med Chem, 1982).
